Results as given in ChEMBL document CHEMBL1126653, “Structure-function studies of amphiphilic antibacterial peptides” (1993).
≈ marks a conversion by molar mass, not a printed value. Peptide text beside a SMILES is read from it.

How the values were obtained:
[1] = tested on: Acinetobacter calcoaceticus subsp. anitratus; test: Compound tested for the antimicrobial activity against Acinetobacter anitratus; assay type: functional
In short: (§1)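 MIC by microbroth dilution in Tryptic Soy Broth; inoculum 5×10^5 CFU/mL; plates incubated 18-20 h at 37 °C; assay pH approximately 7.4.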

Escherichia coli = test: Compound tested for in vitro susceptibility against ATCC strain 25922 of Escherichia coli; assay type: functional; conditions: ATCC25922
In short: (§2)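 Microbroth dilution in Tryptic Soy Broth; inoculum 5×10^5 CFU/mL; plates incubated at 37 °C for 18-20 h; value reported as minimal inhibitory concentration (µg/mL).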

Enterobacter cloacae [2] = test: Compound tested for the antimicrobial activity against Enterobacter cloacae; assay type: functional; in short: as §2
Enterobacter cloacae [3] = test: Compound tested for the antimicrobial activity against Enterobacter cloacae ROS; assay type: functional, enterobacter cloacaeros; in short: as §1
[4] = Hemolytic activity towards human erythrocytes is evaluated for magainin 2 at peptide concentration of 100 µg/mL; assay type: functional
In short: (§3)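 Washed human erythrocytes from healthy volunteers (3 mL packed cells, PBS pH 7.4 washes, diluted to 20 mL) exposed to peptide in PBS at 25-200 µg/mL, 30 min at 37 °C; supernatant absorbance at 576 nm after centrifugation; 0.1% Triton X-100 taken as 100% hemolysis; duplicates.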

[5] = Hemolytic activity towards human erythrocytes is evaluated for magainin 2 at peptide concentration of 200 µg/mL; assay type: functional; in short: as §3
[6] = Hemolytic activity towards human erythrocytes is evaluated for magainin 2 at peptide concentration of 25 ug/mL; assay type: functional; in short: as §3
[7] = Hemolytic activity towards human erythrocytes is evaluated for magainin 2 at peptide concentration of 50 µg/mL; assay type: functional; in short: as §3
Klebsiella pneumoniae = test: Compound tested for the antimicrobial activity against Klebsiella pneumoniae; assay type: functional; in short: as §1
Pseudomonas aeruginosa [8] = test: Compound tested for the antimicrobial activity against Pseudomonas aeruginosa strain 8; assay type: functional; in short: as §2
Pseudomonas aeruginosa [9] = test: Compound tested for the antimicrobial activity against Pseudomonas aeruginosa strain 9; assay type: functional; in short: as §2
Pseudomonas aeruginosa [10] = test: Compound tested for the antimicrobial activity against Pseudomonas aeruginosa strain ATCC 25916; assay type: functional; in short: as §2
Proteus mirabilis = test: Compound tested for the antimicrobial activity against Proteus mirabilis; assay type: functional; in short: as §2
Pseudomonas aeruginosa [11] = test: Compound tested for in vitro susceptibility against ATCC strain 27853 of Pseudomonas aeruginosa; assay type: functional; conditions: ATCC 27853; in short: as §2
Pseudomonas aeruginosa [12] = test: Compound tested for the antimicrobial activity against Pseudomonas aeruginosa strain 1; assay type: functional; in short: as §2
Pseudomonas aeruginosa [13] = test: Compound tested for the antimicrobial activity against Pseudomonas aeruginosa strain 10; assay type: functional; in short: as §2
Pseudomonas aeruginosa [14] = test: Compound tested for the antimicrobial activity against Pseudomonas aeruginosa strain 11; assay type: functional; in short: as §2
Pseudomonas aeruginosa [15] = test: Compound tested for the antimicrobial activity against Pseudomonas aeruginosa strain 2; assay type: functional; in short: as §2
Pseudomonas aeruginosa [16] = test: Compound tested for the antimicrobial activity against Pseudomonas aeruginosa strain 3; assay type: functional; in short: as §2
Pseudomonas aeruginosa [17] = test: Compound tested for the antimicrobial activity against Pseudomonas aeruginosa strain 4; assay type: functional; in short: as §2
Pseudomonas aeruginosa [18] = test: Compound tested for the antimicrobial activity against Pseudomonas aeruginosa strain 5; assay type: functional; in short: as §2
Pseudomonas aeruginosa [19] = test: Compound tested for the antimicrobial activity against Pseudomonas aeruginosa strain 6; assay type: functional; in short: as §2
Pseudomonas aeruginosa [20] = test: Compound tested for the antimicrobial activity against Pseudomonas aeruginosa strain 7; assay type: functional; in short: as §2
[21] = tested on: Salmonella enterica subsp. enterica serovar Anatum; test: Compound tested for the antimicrobial activity against S. a natum; assay type: functional, salmoneila anatum; in short: as §2
Staphylococcus aureus [22] = test: Compound tested for the activity against Staphylococcus aureus strain 4; assay type: functional; in short: as §2
Staphylococcus aureus [23] = test: Compound tested for the activity against Staphylococcus aureus strain 5; assay type: functional; in short: as §2
Staphylococcus aureus [24] = test: Compound tested for the activity against Staphylococcus aureus strain 6; assay type: functional; in short: as §2
Staphylococcus aureus [25] = test: Compound tested for the activity against Staphylococcus aureus strain 7; assay type: functional; in short: as §2
Staphylococcus aureus [26] = test: Compound tested for the activity against Staphylococcus aureus strain 8; assay type: functional; in short: as §2
Staphylococcus aureus [27] = test: Compound tested for the activity against Staphylococcus aureus strain 9; assay type: functional; in short: as §2
Staphylococcus aureus [28] = test: Compound tested for the activity against Staphylococcus aureus strain ATCC 28953; assay type: functional; in short: as §2
Staphylococcus aureus [29] = test: Compound tested for in vitro susceptibility against ATCC strain 29213 of Staphylococcus aureus; assay type: functional; in short: as §2
Shigella flexneri = test: Compound tested for the antimicrobial activity against Shigella flexneri; assay type: functional; in short: as §1
Staphylococcus aureus [30] = test: Compound tested for the activity against Staphylococcus aureus strain 1; assay type: functional; in short: as §2
Staphylococcus aureus [31] = test: Compound tested for the activity against Staphylococcus aureus strain 10; assay type: functional; in short: as §2
Staphylococcus aureus [32] = test: Compound tested for the activity against Staphylococcus aureus strain 11; assay type: functional; in short: as §2
Staphylococcus aureus [33] = test: Compound tested for the activity against Staphylococcus aureus strain 2; assay type: functional; in short: as §2
Staphylococcus aureus [34] = test: Compound tested for the activity against Staphylococcus aureus strain 3; assay type: functional; in short: as §2
Staphylococcus aureus [35] = test: Compound tested for the activity against strain of Staphylococcus aureus ATCC 28953; assay type: functional; in short: as §2

| Compound | MIC (Escherichia coli) [µg/mL] | Hemolysis [4] [%] | Hemolysis [5] [%] | Hemolysis [6] [%] | Hemolysis [7] [%] | MIC (Pseudomonas aeruginosa [8]) [µg/mL] | MIC (Pseudomonas aeruginosa [9]) [µg/mL] | MIC (Pseudomonas aeruginosa [10]) [µg/mL] | MIC (Pseudomonas aeruginosa [11]) [µg/mL] | MIC (Pseudomonas aeruginosa [12]) [µg/mL] | MIC (Pseudomonas aeruginosa [13]) [µg/mL] | MIC (Pseudomonas aeruginosa [14]) [µg/mL] | MIC (Pseudomonas aeruginosa [15]) [µg/mL] | MIC (Pseudomonas aeruginosa [16]) [µg/mL] | MIC (Pseudomonas aeruginosa [17]) [µg/mL] | MIC (Pseudomonas aeruginosa [18]) [µg/mL] | MIC (Pseudomonas aeruginosa [19]) [µg/mL] | MIC (Pseudomonas aeruginosa [20]) [µg/mL] | MIC (Staphylococcus aureus [22]) [µg/mL] | MIC (Staphylococcus aureus [23]) [µg/mL] | further results |
| --- | --- | --- | --- | --- | --- | --- | --- | --- | --- | --- | --- | --- | --- | --- | --- | --- | --- | --- | --- | --- | --- |
| CC(C)C[C@H](NC(=O)[C@H](C)NC(=O)[C@H](CCCCN)NC(=O)[C@H](C)NC(=O)[C@H](CC(C)C)NC(=O)[C@H](CCCCN)NC(=O)[C@H](C)NC(=O)[C@H](CC(C)C)NC(=O)[C@H](CCCCN)NC(=O)[C@H](C)NC(=O)[C@H](CC(C)C)NC(=O)[C@H](CCCCN)NC(=O)[C@H](CCCCN)NC(=O)[C@H](C)NC(=O)[C@H](CC(C)C)NC(=O)[C@@H](N)CCCCN)C(=O)O (H-KLAKKLAKLAKLAKAL-OH) | 6.25 (≈ 3.66 µM) | 1 | 2 | 1 | 1 | 50 (≈ 29.3 µM) | > 100 | 6.25 (≈ 3.66 µM) | 3.12 (≈ 1.83 µM) | 3.12 (≈ 1.83 µM) | > 100 | 6.25 (≈ 3.66 µM) | 6.25 (≈ 3.66 µM) | 3.12 (≈ 1.83 µM) | 3.12 (≈ 1.83 µM) | 6.25 (≈ 3.66 µM) | > 100 | 6.25 (≈ 3.66 µM) | > 100 | > 100 | MIC [1]: 3.12 µg/mL (≈ 1.83 µM); MIC (Enterobacter cloacae [2]): 3.12 µg/mL (≈ 1.83 µM); MIC (Enterobacter cloacae [3]): 12.5 µg/mL (≈ 7.32 µM); MIC (Klebsiella pneumoniae): 12.5 µg/mL (≈ 7.32 µM); MIC (Proteus mirabilis): > 100 µg/mL; MIC [21]: 25 µg/mL (≈ 14.6 µM); MIC (Staphylococcus aureus [24]): > 100 µg/mL; MIC (Staphylococcus aureus [25]): > 100 µg/mL; MIC (Staphylococcus aureus [26]): > 100 µg/mL; MIC (Staphylococcus aureus [27]): > 100 µg/mL; MIC (Staphylococcus aureus [28]): > 100 µg/mL; MIC (Staphylococcus aureus [29]): 12.5 µg/mL (≈ 7.32 µM); MIC (Shigella flexneri): 25 µg/mL (≈ 14.6 µM); MIC (Staphylococcus aureus [30]): > 100 µg/mL; MIC (Staphylococcus aureus [31]): > 100 µg/mL; MIC (Staphylococcus aureus [32]): > 100 µg/mL; MIC (Staphylococcus aureus [33]): > 100 µg/mL; MIC (Staphylococcus aureus [34]): > 100 µg/mL |
| CC(C)C[C@H](NC(=O)[C@H](Cc1c[nH]c2ccccc12)NC(=O)[C@H](CCCCN)NC(=O)[C@H](CCCCN)NC(=O)[C@@H](N)Cc1c[nH]c2ccccc12)C(=O)N[C@@H](Cc1c[nH]c2ccccc12)C(=O)N[C@@H](C)C(=O)N[C@@H](CCCCN)C(=O)N[C@@H](Cc1c[nH]c2ccccc12)C(=O)O (H-WKKWLWAKW-OH) | 50 (≈ 37.5 µM) | 4 | 5 | 1 | 1 | 50 (≈ 37.5 µM) | > 100 | 50 (≈ 37.5 µM) | 12.5 (≈ 9.39 µM) | 50 (≈ 37.5 µM) | > 100 | 50 (≈ 37.5 µM) | 12.5 (≈ 9.39 µM) | 50 (≈ 37.5 µM) | 50 (≈ 37.5 µM) | 50 (≈ 37.5 µM) | > 100 | 50 (≈ 37.5 µM) | 50 (≈ 37.5 µM) | 50 (≈ 37.5 µM) | MIC (Staphylococcus aureus [24]): 50 µg/mL (≈ 37.5 µM); MIC (Staphylococcus aureus [25]): 25 µg/mL (≈ 18.8 µM); MIC (Staphylococcus aureus [26]): 50 µg/mL (≈ 37.5 µM); MIC (Staphylococcus aureus [27]): 50 µg/mL (≈ 37.5 µM); MIC (Staphylococcus aureus [35]): > 100 µg/mL; MIC (Staphylococcus aureus [29]): 25 µg/mL (≈ 18.8 µM); MIC (Staphylococcus aureus [30]): 50 µg/mL (≈ 37.5 µM); MIC (Staphylococcus aureus [31]): 50 µg/mL (≈ 37.5 µM); MIC (Staphylococcus aureus [32]): 50 µg/mL (≈ 37.5 µM); MIC (Staphylococcus aureus [33]): 25 µg/mL (≈ 18.8 µM); MIC (Staphylococcus aureus [34]): > 100 µg/mL |
